This passage reports IC50 and Ki results from ChEMBL document CHEMBL1145153, “Discovery of potent anilide inhibitors against the severe acute respiratory syndrome 3CL protease” (J Med Chem, 2005).

SMILES strings stand for the structures. *1 amine or outer side, *2 acyl side, *3 side chain or, on linkers, in order; H or OH if unused. Where a SMILES comes first, the peptide text is derived from it. [ ]: non-standard residue; d: D form. The star is where a group is joined. ξ: configuration not given here. NH(2-Cl-4-NO2-phenyl) = O=[N+]([O-])c1ccc(N*)c(Cl)c1; Phe(4-F) = N[C@@H](Cc1ccc(F)cc1)C(=O)O; Thr(3ξ) = CC(O)[C@H](N)C(=O)O; Morpholide = C1CN(*)CCO1; Cbz = O=C(OCc1ccccc1)*; CO = O=C([*:1])[*:2]; Piv = CC(C)(C)C(=O)*; Propionyl = CCC(=O)*; Bz = O=C(c1ccccc1)*; X1 = CC1CCN(*)O1

One experiment is described as follows: Concentration required to inhibit SARS-CoV 3CL protease catalyzed cleavage of fluorogenic peptide Dabcyl-KTSAVLQSGFRKME-Edans by 50%. In outline:
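Purified enzyme (stock held in 12 mM Tris-HCl pH 7.5, 120 mM NaCl, 0.1 mM EDTA, 1 mM DTT, 7.5 mM β-ME) at 50 nM with 6 μM substrate in 20 mM Bis-Tris pH 7.0. Cleavage followed as fluorescence increase, excitation 355 nm, emission 538 nm. IC50 taken from initial velocities plotted against inhibitor concentration.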
In the case of `CC(C)[C@H](NC(=O)c1ccccc1)C(=O)N[C@@H](Cc1ccc(F)cc1)C(=O)N[C@H](C(=O)N[C@@H](Cc1ccccc1)C(=O)Nc1ccc([N+](=O)[O-])cc1Cl)C(C)O` (stereo not given in full) (Bz-V[Phe(4-F)][Thr(3ξ)]F-{NH(2-Cl-4-NO2-phenyl)}), the midpoint of inhibition, the IC50, lay at 2 µM.

As to `CN(C)c1ccc(C(=O)N[C@@H](Cc2ccccc2)C(=O)Nc2ccccc2)cc1`, the IC50 – broadly, the concentration that gives 50% inhibition – was over 10 µM.

`CC(C)C[C@H](CC(=O)[C@@H](NC(=O)N1CCOCC1)C(C)C)C(=O)N[C@@H](Cc1ccccc1)C(=O)Nc1ccc([N+](=O)[O-])cc1Cl`: the IC50 was 29 µM.

In the case of `CC(O)[C@H](NC(=O)[C@H](O)[C@@H](O)C(=O)N[C@H](C(=O)N[C@H](Cc1ccccc1)C(=O)Nc1ccc([N+](=O)[O-])cc1Cl)C(C)O)C(=O)N[C@@H](Cc1ccccc1)C(=O)Nc1ccc([N+](=O)[O-])cc1Cl` (stereo not given in full), the IC50 was determined as 2 µM.

For `CC(C)[C@H](NC(=O)c1cccs1)C(=O)C[C@@H](Cc1ccccc1)C(=O)N[C@@H](Cc1ccccc1)C(=O)Nc1ccc([N+](=O)[O-])cc1Cl`, the IC50 worked out at 16 µM.

The compound `CCC(=O)N[C@H](C(=O)N[C@@H](CC(C)C)C(=O)N[C@H](C(=O)N[C@@H](Cc1ccccc1)C(=O)Nc1ccc([N+](=O)[O-])cc1Cl)C(C)O)C(C)C` (stereo not given in full) (Propionyl-VL[Thr(3ξ)]F-{NH(2-Cl-4-NO2-phenyl)}) showed an IC50 of 7 µM.

In turn, `O=C(C[C@H](O)C(=O)N[C@@H](Cc1ccccc1)C(=O)Nc1ccc([N+](=O)[O-])cc1Cl)NC(Cc1ccccc1)C(=O)Nc1ccc([N+](=O)[O-])cc1Cl` (stereo not given in full) had an IC50 of 4 µM.

`O=C(Nc1ccc([N+](=O)[O-])cc1Cl)c1cc(Cl)ccc1O` [NICLOSAMIDE]: the IC50 is over 10 µM.

On to `CC(C)C[C@H](CC(=O)[C@@H](NC(=O)c1ccccc1)C(C)C)C(=O)N[C@@H](Cc1ccccc1)C(=O)Nc1ccc([N+](=O)[O-])cc1Cl`, for which half-maximal inhibition (IC50) required 21 µM.

As for `CC(C)C[C@H](CC(=O)[C@@H](NC(=O)c1cccs1)C(C)C)C(=O)N[C@@H](Cc1ccccc1)C(=O)Nc1ccc([N+](=O)[O-])cc1Cl`, the IC50 stood at 22 µM.

Turning to `O=C(N[C@@H](Cc1ccccc1)C(=O)Nc1ccc([N+](=O)[O-])cc1)c1ccccc1`, the IC50 was over 10 µM.

`CCC(=O)N[C@H](C(=O)N[C@@H](Cc1ccc(F)cc1)C(=O)N[C@H](C(=O)N[C@@H](Cc1ccccc1)C(=O)Nc1ccc([N+](=O)[O-])cc1Cl)C(C)O)C(C)C` (stereo not given in full) (Propionyl-V[Phe(4-F)][Thr(3ξ)]F-{NH(2-Cl-4-NO2-phenyl)}) had an IC50 of 5 µM.

With `CC(O)[C@H](NC(=O)C[C@@H](O)C(=O)N[C@H](C(=O)N[C@@H](Cc1ccccc1)C(=O)Nc1ccc([N+](=O)[O-])cc1Cl)C(C)O)C(=O)NC(Cc1ccccc1)C(=O)Nc1ccc([N+](=O)[O-])cc1Cl` (stereo not given in full), half-maximal inhibition (IC50) was put at 2 µM.

With `CC(C)(C)OC(=O)N[C@@H](Cc1ccccc1)C(=O)Nc1ccc([N+](=O)[O-])cc1Cl`, the IC50 is over 50 µM.

Compound `CCC(=O)N[C@H](C(=O)C[C@@H](CC(C)C)C(=O)N[C@@H](Cc1ccccc1)C(=O)Nc1ccc([N+](=O)[O-])cc1Cl)C(C)C` showed an IC50 of 27 µM.

The compound `O=C(N[C@@H](Cc1ccccc1)C(=O)Nc1ccc([N+](=O)[O-])cc1Cl)c1ccc([N+](=O)[O-])cc1` returned an IC50 of over 10 µM.

Take `O=C(CCC(=O)N[C@@H](Cc1ccccc1)C(=O)Nc1ccc([N+](=O)[O-])cc1Cl)NC(Cc1ccccc1)C(=O)Nc1ccc([N+](=O)[O-])cc1Cl` (stereo not given in full): the IC50 was over 50 µM.

In the case of `CC(C)C[C@H](NC(=O)[C@@H](NC(=O)N1CCOCC1)C(C)C)C(=O)N[C@@H](Cc1ccccc1)C(=O)Nc1ccc([N+](=O)[O-])cc1Cl`, the IC50 was 19 µM.

`CC(O)[C@H](NC(=O)CCC(=O)N[C@H](C(=O)N[C@@H](Cc1ccccc1)C(=O)Nc1ccc([N+](=O)[O-])cc1Cl)C(C)O)C(=O)NC(Cc1ccccc1)C(=O)Nc1ccc([N+](=O)[O-])cc1Cl` (stereo not given in full) displayed an IC50 of 2 µM.

As to `CCCC(=O)N[C@H](C(=O)N[C@@H](CC(C)C)C(=O)N[C@@H](Cc1ccccc1)C(=O)Nc1ccc([N+](=O)[O-])cc1Cl)C(C)C`, the IC50 worked out at 7 µM.

As for `CCCCCCCCCCCCCCC(Br)C(=O)N[C@@H](Cc1ccccc1)C(=O)Nc1ccc([N+](=O)[O-])cc1Cl` (stereo not given in full), the IC50 amounted to 3 µM.

Compound `CC(C)C[C@H](NC(=O)[C@@H](NC(=O)N1CCOCC1)C(C)C)C(=O)N[C@H](C(=O)N[C@@H](Cc1ccccc1)C(=O)Nc1ccc([N+](=O)[O-])cc1Cl)C(C)O` (stereo not given in full) ({Morpholide-CO}-VL[Thr(3ξ)]F-{NH(2-Cl-4-NO2-phenyl)}) gave an IC50 of 16 µM.

In the case of `Nc1ccc(C(=O)N[C@@H](Cc2ccccc2)C(=O)Nc2ccc([N+](=O)[O-])cc2Cl)cc1N`, inhibition was half-maximal at 2 µM (IC50).

The compound `CN(C)c1ccc(C(=O)N[C@@H](Cc2ccccc2)C(=O)Nc2ccccc2Cl)cc1` registered an IC50 of over 10 µM.

The compound `CC1CCN(C(=O)N[C@H](C(=O)N[C@@H](Cc2ccccc2)C(=O)N[C@H](C(=O)N[C@@H](Cc2ccccc2)C(=O)Nc2ccc([N+](=O)[O-])cc2Cl)C(C)O)C(C)C)O1` (stereo not given in full) ({X1-CO}-VF[Thr(3ξ)]F-{NH(2-Cl-4-NO2-phenyl)}) yielded an IC50 of 5 µM.

As for `CC(C)C[C@H](NC(=O)[C@@H](NC(=O)c1cccs1)C(C)C)C(=O)N[C@@H](Cc1ccccc1)C(=O)Nc1ccc([N+](=O)[O-])cc1Cl`, the IC50 was found to be 5 µM.

`CC(C)[C@H](NC(=O)c1cccs1)C(=O)N[C@@H](Cc1ccccc1)C(=O)N[C@@H](Cc1ccccc1)C(=O)Nc1ccc([N+](=O)[O-])cc1Cl`: the IC50 was 5 µM.

`CN(C)c1ccc(C(=O)N[C@@H](Cc2ccccc2)C(=O)Nc2ccc([N+](=O)[O-])cc2Cl)cc1` registered an IC50 of 0.06 µM.

In turn, `CC(C)C[C@H](CC(=O)[C@@H](NC(=O)OC(C)(C)C)C(C)C)C(=O)N[C@@H](Cc1ccccc1)C(=O)Nc1ccc([N+](=O)[O-])cc1Cl` had an IC50 of 19 µM.

The compound `O=C(N[C@@H](Cc1ccccc1)C(=O)Nc1ccc([N+](=O)[O-])cc1Cl)c1ccccc1` showed an IC50 of over 10 µM.

`O=C(/C=C/c1c[nH]c2ccccc12)N[C@@H](Cc1ccccc1)C(=O)Nc1ccc([N+](=O)[O-])cc1Cl` came in with an IC50 of 3 µM.

The compound `CC(C)C[C@H](NC(=O)[C@@H](NC(=O)c1ccccc1)C(C)C)C(=O)N[C@@H](Cc1ccccc1)C(=O)Nc1ccc([N+](=O)[O-])cc1Cl` yielded an IC50 of 4 µM.

For the compound `O=C(Nc1ccc([N+](=O)[O-])cc1Cl)C(Cc1ccccc1)NC(=O)[C@H](O)[C@@H](O)C(=O)N[C@@H](Cc1ccccc1)C(=O)Nc1ccc([N+](=O)[O-])cc1Cl` (stereo not given in full), the IC50 stood at 5 µM.

`CC1CCN(C(=O)N[C@H](C(=O)N[C@@H](Cc2ccccc2)C(=O)N[C@@H](Cc2ccccc2)C(=O)Nc2ccc([N+](=O)[O-])cc2Cl)C(C)C)O1` (stereo not given in full) displayed an IC50 of 7 µM.

Consider `CC(C)[C@H](NC(=O)OCc1ccccc1)C(=O)N[C@@H](Cc1ccccc1)C(=O)N[C@H](C(=O)N[C@@H](Cc1ccccc1)C(=O)Nc1ccc([N+](=O)[O-])cc1Cl)C(C)O` (stereo not given in full) (Cbz-VF[Thr(3ξ)]F-{NH(2-Cl-4-NO2-phenyl)}), for which it took 6 µM to reach half-maximal inhibition (IC50).

The compound `CC(C)[C@H](NC(=O)C(C)(C)C)C(=O)N[C@@H](Cc1ccccc1)C(=O)N[C@H](C(=O)N[C@@H](Cc1ccccc1)C(=O)Nc1ccc([N+](=O)[O-])cc1Cl)C(C)O` (stereo not given in full) (Piv-VF[Thr(3ξ)]F-{NH(2-Cl-4-NO2-phenyl)}) showed an IC50 of 2 µM.

The compound `CC(C)C[C@H](NC(=O)[C@@H](NC(=O)OC(C)(C)C)C(C)C)C(=O)N[C@@H](Cc1ccccc1)C(=O)Nc1ccc([N+](=O)[O-])cc1Cl` registered an IC50 of over 10 µM.

As to `CN(C)c1ccc(C(=O)N[C@@H](Cc2ccccc2)C(=O)Nc2ccc([N+](=O)[O-])cc2)cc1`, the IC50 was over 10 µM.

A further experiment can be described thus: Inhibitory constant against SARS-CoV 3CL protease catalyzed cleavage of fluorogenic peptide Dabcyl-KTSAVLQSGFRKME-Edans. A digest of the protocol:
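Fluorometric cleavage assay in 20 mM Bis-Tris pH 7.0, excitation 355 nm, emission 538 nm. Enzyme stock held in 12 mM Tris-HCl pH 7.5 with NaCl, EDTA, DTT and β-ME. Initial rates measured at two fixed inhibitor concentrations across various substrate concentrations. Ki derived using double-reciprocal plots of rate versus substrate concentration.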
Consider `O=C(C[C@H](O)C(=O)N[C@@H](Cc1ccccc1)C(=O)Nc1ccc([N+](=O)[O-])cc1Cl)NC(Cc1ccccc1)C(=O)Nc1ccc([N+](=O)[O-])cc1Cl` (stereo not given in full), for which the affinity, expressed as Ki, was 3.1 µM.

Consider `CC1CCN(C(=O)N[C@H](C(=O)N[C@@H](Cc2ccccc2)C(=O)N[C@H](C(=O)N[C@@H](Cc2ccccc2)C(=O)Nc2ccc([N+](=O)[O-])cc2Cl)C(C)O)C(C)C)O1` (stereo not given in full) ({X1-CO}-VF[Thr(3ξ)]F-{NH(2-Cl-4-NO2-phenyl)}), for which the Ki (commonly the equilibrium dissociation constant of an inhibitor or competing ligand from its target) worked out at 1.61 µM.

In turn, `CC(C)C[C@H](NC(=O)[C@@H](NC(=O)c1cccs1)C(C)C)C(=O)N[C@@H](Cc1ccccc1)C(=O)Nc1ccc([N+](=O)[O-])cc1Cl` came in with a Ki of 2.29 µM.

On to `CC(C)[C@H](NC(=O)c1cccs1)C(=O)N[C@@H](Cc1ccccc1)C(=O)N[C@@H](Cc1ccccc1)C(=O)Nc1ccc([N+](=O)[O-])cc1Cl`, for which the Ki worked out at 4.3 µM.

Compound `CN(C)c1ccc(C(=O)N[C@@H](Cc2ccccc2)C(=O)Nc2ccc([N+](=O)[O-])cc2Cl)cc1` came in with a Ki of 0.03 µM.

`CC1CCN(C(=O)N[C@H](C(=O)N[C@@H](Cc2ccccc2)C(=O)N[C@@H](Cc2ccccc2)C(=O)Nc2ccc([N+](=O)[O-])cc2Cl)C(C)C)O1` (stereo not given in full) came in with a Ki of 2.9 µM.

`CC(C)[C@H](NC(=O)OCc1ccccc1)C(=O)N[C@@H](Cc1ccccc1)C(=O)N[C@H](C(=O)N[C@@H](Cc1ccccc1)C(=O)Nc1ccc([N+](=O)[O-])cc1Cl)C(C)O` (stereo not given in full) (Cbz-VF[Thr(3ξ)]F-{NH(2-Cl-4-NO2-phenyl)}) came in with a Ki of 1.51 µM.
